Data as given in PubChem BioAssay AID624466 (The Scripps Research Institute Molecular Screening Center, 2012).
In all, about 360,000 compounds went through this assay and about 5,400 (1.5%) were called active. Shown is part of a subset that was picked to be rich in actives. A number with no mark means an inactive call.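 Rule for the calls: active = inhibition above a per-plate cutoff, the mean inhibition of test compounds on that plate plus 3 SD (cut at about 49% in these data); inactive = the rest.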

These compounds were tested against Trace amine-associated receptor 1 (Homo sapiens) (UniProt Q96RJ0) (assay: human TAAR1 antagonists, primary screen, Fluo-8 calcium fluorescence, CHO RD-HGA16 cells (AID 624466;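 note: 0% = DMSO plus EC80 beta-PEA response and 100% = DMSO alone without agonist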)). Settings: CHO RD-HGA16 TAAR1, Fluo-8 calcium fluorescence, antagonist; at 3 µM; hits give high values.
Trace amine-associated receptor 1 (Homo sapiens), sequence (Q96RJ0 whole entry, looked up): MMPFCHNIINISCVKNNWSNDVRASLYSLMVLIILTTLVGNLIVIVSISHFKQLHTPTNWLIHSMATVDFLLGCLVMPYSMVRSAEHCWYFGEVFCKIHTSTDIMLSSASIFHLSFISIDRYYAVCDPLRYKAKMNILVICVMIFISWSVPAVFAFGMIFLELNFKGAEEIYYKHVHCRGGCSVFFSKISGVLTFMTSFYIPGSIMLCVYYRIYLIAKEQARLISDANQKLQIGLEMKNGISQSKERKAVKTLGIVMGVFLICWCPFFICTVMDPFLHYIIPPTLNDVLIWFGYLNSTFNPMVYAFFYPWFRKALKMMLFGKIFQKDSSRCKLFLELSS
How it was run: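 test system = CHO RD-HGA16 cells bearing hTAAR1 | replication = singlicate | controls = DMSO-only wells and EC80 β-PEA-stimulated wells | reagent = EC80 β-phenethylamine stimulus | read-out basis = percent inhibition of PEA-evoked calcium signal, max/basal emission ratio | schedule = seeding 17-24 h prior, 75-min 37 °C, 30-min RT dye loading | signal = kinetic Fluo-8 calcium fluorescence measurement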

Row | SMILES | inhibition
1 | COC(=O)c1cc(S(=O)(=O)Nc2ccc(C)c(F)c2)c[nH]1 | 3.38%
2 | NC(=O)C1CCN(C(=O)c2cn(-c3ccccc3)nc2-c2cccnc2)CC1 | -9.79%
3 | C[C@@H]1ON(C)[C@H]2C[C@H]3c4cc(N5CCOCC5)ccc4CCN3C[C@@H]12 | -3.17%
4 | CC1Cc2[nH][nH]c(=O)c2C(C2CCCC2)O1 (stereo unspecified) | 2.81%
5 | COc1cccc(CCNC(=O)COc2cccc3c2OC(C)(C)C3)c1 | 3.3%
6 | COCCNC(=O)CCCN1C(=O)c2ccccc2Sc2ncccc21 | -9.71%
7 | COCCNC(=O)C1C(=O)Nc2ccccc2C(=O)N1c1ccc2c(c1)OCCO2 (stereo unspecified) | -30.9%
8 | COC(=O)C1(C(=O)OC)C[C@H](c2ccccc2)N(Cc2ccccc2OC)[C@@H]1c1ccccc1 | -23.2%
9 | C=CCN=C1NC(c2ccccc2)C(C(=O)OC)=C(C)N1Cc1ccc(C(F)(F)F)cc1 (stereo unspecified) | 31.4%
10 | CC(=O)OCC1(O)CC23CCC4c5ccoc5CCC4(C)C2CCC1C3 (stereo unspecified) | 13.6%
11 | CCOC(=O)C1=C(c2ccccc2)O/C(=C(/C(=O)OC)C(F)(F)F)S1 | -4.35%
12 | CCOc1cc(-c2nc3cc(C)ccn3c2NCC2CCCO2)ccc1O (stereo unspecified) | 24.7%
13 | CC1CN(S(=O)(=O)c2ccc(C(=O)Nc3sccc3C(N)=O)cc2)CC(C)O1 (stereo unspecified) | 9.54%
14 | C/C(=N\NC(=O)c1cc(-c2ccc(O)cc2)nc2ccccc12)c1cccnc1 | -2.53%
15 | Cc1ccc(-c2ccc(/C=N/NC(=O)CN3CCOCC3)o2)cc1[N+](=O)[O-] | 3.41%
16 | CCOc1ccc(Nc2nc(Cl)nc(N3CCN(c4ccc(OC)cc4)CC3)n2)cc1 | 56.5% (active)
17 | O=C(C1=C[C@H](C2CC2)C[C@H](OCc2ccc(CO)cc2)O1)N1CCN(Cc2ccccc2)CC1 | 1.78%
18 | CC(C)C(=O)Nc1ccc2c3c(cccc13)CC2 | -5.92%
19 | O=C(O)c1ccc(NC(=O)c2ccc(COc3ccc(Cl)cc3)o2)cc1 | 34.7%

Row | SMILES | inhibition
20 | Cc1ccc2nc(COc3ccc(N(C)S(=O)(=O)c4ccccc4)cc3)cc(=O)n2c1 | 36%
21 | CCOc1ncccc1C(=O)OCC(=O)c1c[nH]c2ccccc12 | 42%
22 | O=C(COC(=O)c1c2c(nc3ccccc13)CCCC2)c1ccc(Br)s1 | 49% (active)
23 | O=C(COC(=O)c1ccc(S(=O)(=O)N2CCc3ccccc3C2)cc1)NC(=O)NCc1ccco1 | 0.28%
24 | CN1CCN(CCC(=O)N/N=C/C=C2\N(C)c3ccccc3C2(C)C)CC1 | 28.4%
25 | C=CCc1cc(S(=O)(=O)c2ccc(O)c(CC=C)c2)ccc1O | 56.9% (active)
26 | Cc1ccccc1OCC(=O)Nc1ccc(N2CCN(C(=O)C(C)C)CC2)c(Cl)c1 | 51.1% (active)
27 | CC1(C)C(=O)Nc2ccccc2N1C(=O)COC(=O)Cn1cnc2ccccc2c1=O | 12.5%
28 | CCN1CCN(C(=O)c2cc3cc4ccc(OC)cc4nc3s2)CC1 | 0.15%
29 | O=C(Nc1nnc(SCc2c(Cl)cccc2Cl)s1)c1cccc([N+](=O)[O-])c1 | -16.3%
30 | O=C(Nc1cccc(S(=O)(=O)N2CCCCC2)c1)c1cncc(Br)c1 | 28.2%
31 | CC(=O)Nc1cccc(OCC(=O)/C=C2\N(C)c3ccccc3C2(C)C)c1 | 32.4%
32 | CCOc1ccc(NC(=O)Nc2ccc(N(C)C(C)=O)cc2)cc1 | 51.5% (active)
33 | COC(=O)c1ccccc1SC1CC(=O)N(c2cccc(C)c2)C1=O (stereo unspecified) | -3.32%
34 | O=C(CN1C(=O)c2cccnc2Oc2ccc(Cl)cc21)NCCc1ccccc1 | 12.2%
35 | O=C1N[C@@H](c2ccccc2)COC(=O)[C@H](Cc2ccc(F)cc2)C/C=C\C[C@@H]1CC(=O)N(CCO)Cc1ccccc1 | 42.8%
36 | COc1ccc(-c2nc3ccccc3c(=O)n2CCc2ccc(O)cc2)cc1 | 58.4% (active)
37 | O=C(Nc1ccc(-c2nnc(-c3ccccc3)o2)cc1)c1ccc(Br)o1 | 71% (active)
38 | COc1ccc(NS(=O)(=O)c2ccc(Oc3c(C#N)cccc3C#N)cc2)cc1 | 38.8%

Row | SMILES | inhibition
39 | CC(C)N(Cc1ccccc1)C(=O)COC(=O)c1cnccn1 | -3.08%
40 | CCOc1cc(C(=O)N2CCc3cc(OC)c(OC)cc3C2)ccc1OC(F)F | -21.9%
41 | CN1CCN(C(=O)C2=C[C@H](c3ccc4c(c3)OCO4)C[C@H](OCc3ccc(CO)cc3)O2)CC1 | 18.1%
42 | COc1ccc(/C=C/C(=O)c2c(O)cc(OC)cc2OC)cc1 | 1.09%
43 | Oc1ccccc1C=NC1CCCCC1N=Cc1ccccc1O (stereo unspecified) | 0.73%
44 | Cc1cc(Br)ccc1NC(=O)c1cnc(N2CCN(c3ccccn3)CC2)c2ccccc12 | 67.1% (active)
45 | COc1ccc(NC(=O)c2cn(-c3ccccc3)nc2SC)cc1 | -11.6%
46 | NS(=O)(=O)c1cccc(NC(=O)COC(=O)c2cc([N+](=O)[O-])ccc2N2CCCC2)c1 | 7.66%
47 | CCc1ccc(S(=O)(=O)Nc2cc3c(cc2N2CCCCC2)n(C)c(=O)c(=O)n3C)cc1 | -20.8%
48 | Cc1cc(/C=N/NC(=O)CC2(C)OCCO2)c(C)n1-c1ccc(Cl)c(Cl)c1 | -4.93%
49 | CCOC(=O)[C@]12CCCC=C1N(Cc1ccc3c(c1)OCO3)C(=O)[C@H](CC(=O)N1CCN(C(=O)c3ccco3)CC1)C2 | -4.35%
50 | Cc1ccc(NC(=O)COC(=O)C2CC2)cc1S(=O)(=O)N1CCOCC1 | -10.1%
51 | O=C1Nc2ccccc2-n2nnnc2C1N1CCN(c2cccc(C(F)(F)F)n2)CC1 (stereo unspecified) | 7.81%
52 | O=C(CN(c1ccc2c(c1)OCCO2)S(=O)(=O)c1ccccc1)Nc1ccc2c(c1)OCO2 | 54% (active)
53 | O=C(NCc1ccccc1)[C@@H]1CCCN1C(=O)[C@H]1CCCN1C(=O)c1cccc(Cl)c1 | -3.29%
54 | COc1ccc(Nc2ncc(F)c(N3CCOCC3)n2)cc1 | 7.62%
55 | CS(=O)(=O)Nc1cccc(C2=NN(C(=O)c3cccc(F)c3)C(c3cccs3)C2)c1 (stereo unspecified) | 62.3% (active)
56 | CCOC(=O)[C@]12CCCC=C1N(CCC1=CCCCC1)C(=O)[C@H](CC(=O)N1CCOCC1)C2 | -9.23%
